Test results as given in ChEMBL document CHEMBL2151014, “Facile water promoted synthesis of 1,2,3-triazolyl dihydropyrimidine-2-thione hybrids - highly potent antibacterial agents” (2012).
Values after ≈ are worked out from the molar mass of the structure shown. Active and inactive are the calls of the source. The calls are words filed in the database; no cut-off is given here.

Columns and labels:
Staphylococcus aureus = test: Antibacterial activity against Staphylococcus aureus after 48 hrs by well diffusion assay; assay type: functional
Procedure, shortened: (§1)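 Clinical isolates identified biochemically; maintained on yeast extract–peptone–NaCl agar, pH 7.2, at 28 ± 2 °C. About 1 mL inoculum mixed into molten nutrient agar and poured. A central 5 mm well was cut and filled with 50 μL of compound in 10% DMSO, filter-sterilized, at various concentrations. 10% DMSO served as control. Inhibition zones were read after 48 h at room temperature.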

Streptococcus pneumoniae = test: Antibacterial activity against Streptococcus pneumoniae after 48 hrs by well diffusion assay; assay type: functional; procedure, shortened: as §1
Pseudomonas aeruginosa = test: Antibacterial activity against Pseudomonas aeruginosa after 48 hrs by well diffusion assay; assay type: functional; procedure, shortened: as §1
Salmonella typhi = test: Antibacterial activity against Salmonella typhi after 48 hrs by well diffusion assay
[1] = Salmonella enterica subsp. enterica serovar Typhi

| MIC99 (Staphylococcus aureus) | MIC99 (Streptococcus pneumoniae) [µg/mL] | MIC99 (Pseudomonas aeruginosa) | MIC99 (Salmonella typhi; Salmonella enterica) [µg/mL] | MIC99 (Salmonella typhi; [1]) | SMILES |
| --- | --- | --- | --- | --- | --- |
| 10 µg/mL (≈ 27.7 µM) | 19 (≈ 52.6 µM) | 12 µg/mL (≈ 33.2 µM) | 18 (≈ 49.8 µM) | – | Cc1c(C2=CC(c3ccccc3)NC(=S)N2)nnn1Cc1ccccc1 (configuration not stated) |
| 20 µg/mL (≈ 49.2 µM) | 20 (≈ 49.2 µM) | 20 µg/mL (≈ 49.2 µM) | 80 (≈ 197 µM) | – | Cc1c(C2=CC(c3ccc([N+](=O)[O-])cc3)NC(=S)N2)nnn1Cc1ccccc1 (configuration not stated) |
| inactive | 40 (≈ 102 µM) | 10 µg/mL (≈ 25.5 µM) | – | inactive | COc1ccc(C2C=C(c3nnn(Cc4ccccc4)c3C)NC(=S)N2)cc1 (configuration not stated) |
| 10 µg/mL (≈ 22.5 µM) | 20 (≈ 45 µM) | 10 µg/mL (≈ 22.5 µM) | 15 (≈ 33.8 µM) | – | CN(C)[C@@H]1C(O)=C(C(N)=O)C(=O)[C@@]2(O)C(O)=C3C(=O)c4c(O)cccc4[C@@](C)(O)[C@H]3C[C@@H]12 [TETRACYCLINE] |
| 37 µg/mL (≈ 98.5 µM) | 19 (≈ 50.6 µM) | 18 µg/mL (≈ 47.9 µM) | 25 (≈ 66.6 µM) | – | Cc1ccccc1C1C=C(c2nnn(Cc3ccccc3)c2C)NC(=S)N1 (configuration not stated) |
| 22 µg/mL (≈ 50 µM) | 35 (≈ 79.5 µM) | 24 µg/mL (≈ 54.5 µM) | 90 (≈ 204 µM) | – | Cc1c(C2=CC(c3cccc(Br)c3)NC(=S)N2)nnn1Cc1ccccc1 (configuration not stated) |
| 95 µg/mL (≈ 216 µM) | 44 (≈ 99.9 µM) | 100 µg/mL (≈ 227 µM) | 120 (≈ 272 µM) | – | Cc1c(C2=CC(c3ccc(Br)cc3)NC(=S)N2)nnn1Cc1ccccc1 (configuration not stated) |
| inactive | 33 (≈ 74.9 µM) | inactive | – | inactive | Cc1c(C2=CC(c3ccccc3Br)NC(=S)N2)nnn1Cc1ccccc1 (configuration not stated) |
| inactive | 42 (≈ 99.6 µM) | inactive | 32 (≈ 75.9 µM) | – | COc1ccc(C2C=C(c3nnn(Cc4ccccc4)c3C)NC(=S)N2)c(OC)c1 (configuration not stated) |
| 85 µg/mL (≈ 224 µM) | 100 (≈ 264 µM) | 130 µg/mL (≈ 343 µM) | – | inactive | Cc1c(C2=CC(c3ccc(F)cc3)NC(=S)N2)nnn1Cc1ccccc1 (configuration not stated) |
| 43 µg/mL (≈ 99.9 µM) | 25 (≈ 58.1 µM) | inactive | – | inactive | Cc1c(C2=CC(c3ccc(Cl)cc3Cl)NC(=S)N2)nnn1Cc1ccccc1 (configuration not stated) |
| 8 µg/mL (≈ 21.3 µM) | 16 (≈ 42.6 µM) | 10 µg/mL (≈ 26.6 µM) | 13 (≈ 34.6 µM) | – | Cc1ccc(C2C=C(c3nnn(Cc4ccccc4)c3C)NC(=S)N2)cc1 (configuration not stated) |
| 10 µg/mL (≈ 25.3 µM) | 10 (≈ 25.3 µM) | 9 µg/mL (≈ 22.7 µM) | 20 (≈ 50.5 µM) | – | Cc1c(C2=CC(c3ccc(Cl)cc3)NC(=S)N2)nnn1Cc1ccccc1 (configuration not stated) |
